Bioassay records deposited in PubChem BioAssay by several laboratories.
Rows were chosen to be rich in hits. Some 3.7% of all compounds tested hit in one or more screens of this group.
CHO parental Ca: ATP-evoked calcium signal inhibitors, parental CHO, primary screen, counter-screen for OX1R antagonist project, cell-based, fluorescence, Fluo-8 calcium dye; parental CHO-K1, ATP-induced calcium, Fluo-8 fluorescence; inhibition, % at 5.6 µM; 330,000 tested, 0.63% active; AID 463079, 2010;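 active means inhibition above that plate's mean sample inhibition plus 3 SD, cut at about 26% in these data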;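 further: 0% = ATP-challenged DMSO wells and 100% = DMSO wells without ATP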
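material = parental CHO cells | also added = ATP as calcium-mobilizing challenge | dosing = single point at 5.6 µM | detection = intracellular calcium via Fluo-8 no-wash fluorescent dye | read-out = % inhibition | benchmarks = low control ATP plus DMSO, high control DMSO only | repeats = one well per compound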
OX1R antag-1: antagonists of human orexin 1 receptor (OX1R); inhibition, % at 6.6 µM; Orexin/Hypocretin receptor type 1 (Homo sapiens), O43613; OX1R-expressing cells, FRET antagonist read-out; 330,000 tested, 1.8% active; in the data active means inhibition mostly above about 38%, no sharp cut-off; inactive means mostly below about 40%;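 further: 0% = agonist challenge alone and 100% = reference antagonist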
OX1R antag-2: OX1R (HCRTR1) antagonists, primary screen, fluorescence, CHO/OX1R cells, Fluo-8 calcium, orexin A. Fluo-8 calcium fluorescence. inhibition, % at 5 µM. 330,000 tested, 0.43% active. AID 434989, 2010;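 active means inhibition above its plate's threshold, mean inhibition of all tested compounds on the plate plus 3 SD, cut at about 37% in these data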;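 further: 0% = orexin A challenge wells and 100% = SB-334867-A antagonist wells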
EP2 modulator: EP2 receptor modulators, cAMP readout, primary screen, cell-based, HTRF cAMP, PGE2 stimulation; Prostaglandin E2 receptor EP2 subtype (Homo sapiens), P43116; 260,000 tested, 0.83% active; EP2-expressing cells, cAMP HTRF FRET, PGE2 co-stimulation; induction, % at 25 µM;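 active means compounds whose cAMP rise, as percent of the full-agonist control response, exceeds 60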;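 further: rat C6 glioma line stably carrying human EP2 under a CMV promoter; the protocol text gives 20 µM as final concentration; 100% = response of wells given 1 µM PGE2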
Target sequence (P43116 whole entry, looked up): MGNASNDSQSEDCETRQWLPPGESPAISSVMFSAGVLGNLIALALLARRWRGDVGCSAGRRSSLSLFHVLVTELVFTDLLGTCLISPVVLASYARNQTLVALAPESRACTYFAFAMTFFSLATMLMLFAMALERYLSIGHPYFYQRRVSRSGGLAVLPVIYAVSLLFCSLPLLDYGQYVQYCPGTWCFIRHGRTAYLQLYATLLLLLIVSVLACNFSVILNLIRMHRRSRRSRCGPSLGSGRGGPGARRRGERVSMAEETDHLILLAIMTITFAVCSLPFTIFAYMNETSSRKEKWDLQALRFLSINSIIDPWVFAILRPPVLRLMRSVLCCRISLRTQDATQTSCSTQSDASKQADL
EP2 antag: human EP2 receptor antagonists, primary screen, TR-FRET cAMP, C6 glioma cells. C6 glioma cells expressing human EP2; cells stimulated with saturating PGE2. inhibition, % at 25 µM. 260,000 tested, 0.52% active. AID 1422, 2008;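 active means percent inhibition above 40 after rounding to a whole number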;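 further: rat C6 glioma host cells with rolipram phosphodiesterase inhibitor present; the protocol text gives 20 µM as final concentration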
GPR7 antag: GPR7 receptor antagonists, primary screen, cell-based, fluorescence, single concentration; GPR7-expressing cells, fluorescence antagonist assay; inhibition, % at 4.4 µM; 290,000 tested, 1.1% active; AID 1861, 2009; in the data active means inhibition above about 16%, passing the limit was not always enough;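 further: cells stimulated with the agonist NPW; 0% = agonist with vehicle and 100% = vehicle without agonist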
Target sequence (P48145 whole entry, looked up): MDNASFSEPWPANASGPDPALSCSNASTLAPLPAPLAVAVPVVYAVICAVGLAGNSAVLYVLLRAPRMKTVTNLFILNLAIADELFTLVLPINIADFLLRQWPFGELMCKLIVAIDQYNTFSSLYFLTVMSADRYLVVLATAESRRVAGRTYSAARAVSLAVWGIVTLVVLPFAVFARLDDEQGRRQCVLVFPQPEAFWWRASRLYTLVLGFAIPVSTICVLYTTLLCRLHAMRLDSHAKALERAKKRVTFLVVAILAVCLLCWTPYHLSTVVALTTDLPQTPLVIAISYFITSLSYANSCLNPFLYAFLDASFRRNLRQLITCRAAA
The depositor's hits bear a star; · = not tested or not shown; ! = not active in a repeat.

SMILES	CHO parental Ca	OX1R antag-1	OX1R antag-2	EP2 modulator	EP2 antag	GPR7 antag
COc1cc(C(=S)N2CCOCC2)cc(Br)c1OS(=O)(=O)c1ccccc1	5.3	34.8*	17.6	·	·	-4.7
O=C(CSc1cccc[n+]1[O-])c1cc2ccccc2o1	0.1	72.3*	-2.0	14.5	2.8	3.0
N[C@@H](Cc1ccccc1)c1nnc(SCc2ccccc2Cl)o1	-20.6	7.6	-32.0	3.9	5.2	-6.2
CCOC(=O)C1=C(Cn2cnc3ccccc32)NC(=O)NC1c1cc(C)ccc1C (stereo unspecified)	95.0*	39.4	79.5*	2.5	7.9	7.2
CCn1c(CNC(=O)c2cc(OC)c(OC)c(OC)c2)cc2ccccc21	2.8	68.8*	4.5	·	·	1.3
CN(CCCC(=O)NCc1ccc2c(c1)OCO2)S(=O)(=O)c1ccc([N+](=O)[O-])cc1	-0.4	66.3*	-12.8	·	·	13.7
COc1ccccc1C(=O)NNC(=S)NC(=O)c1ccco1	30.6	27.7	49.7*	10.5	2.8	0.7
CCN(CC)c1ccc2cc(C(N)=O)c(=O)oc2c1	-3.3	19.2	-4.7	6.7	5.9	-8.6
O=C(CSc1nnc2scc(-c3ccccc3)n12)Nc1nsc(-c2ccccc2)n1	-26.9	72.6*	9.2	-39.5	-0.9	-2.1
CCCSc1nnc(-c2cccc(S(=O)(=O)N(C)C)c2)n1-c1cc(OC)ccc1OC	-18.6	8.2	-53.0	-3.9	9.7	19.8*
Cc1ccc(S(=O)(=O)N2CCC(C(=O)C3C(=O)CC(C)(C)CC3=O)CC2)cc1	-19.6	8.5	-6.6	30.6	6.6	1.5
CSc1nnc(C)c(/C=C/NOCc2ccc(Cl)cc2)n1	-11.2	18.1	-16.9	46.6	17.3	15.3
Cc1ccc(C(C)n2cc(C(=O)NCCN3CCN(C)CC3)nn2)cc1 (stereo unspecified)	-13.6	11.7	-23.7	-6.9	12.2	-11.6
Oc1ccc(Br)cc1/C=N/n1c(-c2ccccc2)n[nH]c1=S	1.1	0.5	-8.7	·	·	-5.7
O=C(N/N=C/c1cc(Br)c(Br)o1)c1cc2ccccc2o1	15.3	62.5*	-2.1	·	·	7.9
Nc1nnc(CC(=O)N/N=C/c2ccc([N+](=O)[O-])cc2)s1	-3.0	75.1*	3.4	21.8	6.6	-1.3
CCOc1ccccc1NC(=O)C(Sc1nnc2ccccn12)c1ccccc1 (stereo unspecified)	-14.7	41.2*	-6.2	14.2	9.1	-12.3
CCOC(=O)c1c(-c2ccc(C)cc2)csc1NC(=O)C1CCCO1 (stereo unspecified)	-23.4	32.8	-27.8	33.0	1.9	-12.8
CCC(c1nnnn1C1CCCC1)N(Cc1ccco1)Cc1cc2cccc(C)c2[nH]c1=O (stereo unspecified)	·	·	·	64.0*	7.0	·
CN(C)c1ccc(/C=N/NC(=O)C(=O)/C=C2\NC3(CCCC3)Cc3ccccc32)cc1	-18.9	18.9	-20.2	-0.8	5.8	20.8
O=C(NCCn1cc(SCc2ccccc2F)c2ccccc21)c1c(F)cccc1F	80.2*	25.5	1.9	-5.7	14.5	13.4
COc1ccc2c3c([nH]c2c1)C1CC2C(CC(O)C(OC)C2C(=O)O)CN1CC3 (stereo unspecified)	-3.0	12.4	12.9	-16.7	13.5	-1.9
CC1CCN(S(=O)(=O)c2ccc(NC(=O)c3ccncc3)cc2)CC1	1.0	15.6	0.8	·	·	3.5
Cc1ccc(NC(=O)CSc2n[nH]c(-c3ccncc3)n2)c(C)c1	-19.9	5.2	-27.6	·	·	6.5
COC(=O)CCn1nc(-c2ccc(Cl)cc2)c2ccccc2c1=O	-23.2	12.7	-33.2	48.7	9.2	-0.9
SMILES	CHO parental Ca	OX1R antag-1	OX1R antag-2	EP2 modulator	EP2 antag	GPR7 antag
O=C(NCc1ccco1)c1ccc2nc3sc4c(c3c(=O)n2c1)CCCC4	-21.7	87.1*	-0.6	-2.8	12.2	3.5
COC(=O)c1sccc1NC(=O)c1ccc(C)cc1	-13.6	23.2	-31.9	·	·	13.0
CCN(C(=O)COc1cc(=O)n(CC)c2ccccc12)c1cccc(Cl)c1	-12.2	47.3*	-31.0	12.1	3.4	3.3
CC(C)(C)[C@H]1COC(=O)[C@@H](Cc2ccc(F)cc2)C/C=C\C[C@@H](CC(=O)N[C@@H](CO)Cc2ccccc2)C(=O)N1	-34.0	62.3*	42.5	·	·	·
Cc1cc2occ(CC(=O)N(C)CC(=O)Nc3ccccc3Br)c2cc1C	-16.2	68.2*	5.0	·	·	·
COc1ccc2c(Cl)c(-c3nnc(SCC(=O)c4ccccc4)n3C)sc2c1	-11.6	41.3	6.2	-2.4	·	-4.3
Cc1nc(N2CCN(C)CC2)c2sc(=S)n(-c3ccccc3)c2n1	-7.1	8.5	-24.0	13.5	5.7	-0.3
COC(=O)c1cc2ccsc2n1Cc1nc(-c2cccc(Cl)c2)oc1C	-10.8	8.1	-32.3	61.5*	11.1	-5.5
c1ccc(CSCc2cn3ccsc3n2)cc1	-39.8	12.5	-29.6	14.4	7.4	0.4
Cc1cc(SCC(=O)N/N=C/c2cccnc2)nc2c(C)cccc12	-26.8	15.3	-33.4	-41.3	3.8	0.8
O=C(Nc1cccc(Cl)c1N1CCCC1)c1ccc([N+](=O)[O-])o1	-26.4	2.5	-10.4	28.9	5.6	-12.0
O=c1cc(C(F)(F)F)oc2c1ccc1ccccc12	-8.1	11.1	-5.6	55.2	11.5	-5.1
Cc1c(C(=O)Nc2ccc(F)cc2)nnn1-c1cccc(C(F)(F)F)c1	48.8*	36.1	4.0	-37.7	8.0	-18.8
CN(Cc1ccccc1)C(=O)CSc1nc2ccccc2c(=O)n1Cc1ccco1	-23.8	34.1*	14.3	10.6	2.3	-11.6
CC(C)CCN(C)C1CCN(S(=O)(=O)c2cccc(C(F)(F)F)c2)CC1	-12.7	10.2	-24.7	-1.9	·	8.0
Cc1[nH]c2ccccc2c1/C=N/NC(=O)c1cccc(F)c1	6.3	13.1	-13.6	-112.9	17.9	-6.8
Cc1cc(C)c(NC(=O)CNC(=O)CSc2nnc(N)s2)c(C)c1	-0.7	18.6	-18.2	·	·	·
CCC1=C(C[C@H]2NCCc3ccccc32)C[C@H]2c3cc(OC)c(OC)cc3CCN2C1	·	·	·	22.0	53.1*	·
CC(CO)(CO)N=Cc1cc(I)cc(I)c1O	·	·	·	39.1	44.1*	·
